TCR CD3 inh: inhibitors of human TCR-CD3 interaction, primary screen, biochemical, fluorescence, TAMRA-labeled TCR probe; inhibition, % at 9.4 µM; T-cell receptor (TCR); 360,000 compounds, 0.37% hits; in the data active means inhibition above about 19%;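 further: recombinant mutant TCR 2C K166C tagged with TAMRA read by polarization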
mABHD4 FP: ABHD4 inhibitors, primary screen, biochemical, fluorescence polarization, mouse; (Lyso)-N-acylphosphatidylethanolamine lipase (Mus musculus), Q8VD66; purified mABHD4, FP-Rh probe fluorescence polarization; inhibition, % at 8.92 µM; 370,000 compounds, 0.54% hits;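 active means inhibition exceeding the mean over every tested compound plus 3 SD, cut at about 30% in these data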
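system = mouse ABHD4 enzyme, wild type | medium = HEPES pH 7.0, NaCl, Pluronic buffer | also added = FP-Rh probe | incubation = Enzyme–compound pre-incubation 45 min, then probe 60 min, both 25 °C | technique = fluorescence polarization, excitation 525 nm, emission 598 nm, BODIPY TMR filters | controls = S159A mutant high control, sample median low control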
rCAG binder: binders of r(CAG) RNA repeats, primary screen, biochemical, fluorescence; r(CAG) RNA repeat, TO-PRO-1 dye displacement fluorescence; 370,000 compounds, 1.3% hits; inhibition, % at 3 µM; AID 651821, 2012;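 active means inhibition above the plate cutoff, the mean of all test compounds on that plate plus 3 SD, cut at about 35% in these data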;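 further: higher means more dye released from RNA so lower well fluorescence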
SIAE inh: human SIAE inhibitors, primary screen, biochemical, fluorescence polarization, FP-Rh probe, 1536-well HTS; 370,000 compounds, 0.69% hits; SIAE FP-Rh probe binding; AID 1053197, 2014; Sialate O-acetylesterase (Homo sapiens), Q9HAT2; inhibition, % at 9.66 µM;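 active means inhibition above a cutoff: mean of compounds within the control limits plus 3 SD of those, cut at about 17% in these data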
HTRA1 inh: HTRA1 serine protease inhibitors, primary screen, biochemical, fluorescence polarization, HTS. Q92743. recombinant HTRA1, FP-rhodamine activity-based probe. inhibition, % at 5.96 µM. 340,000 compounds, 0.5% hits; in the data active means inhibition above about 36%
PRMT1 inh: PRMT1 methyltransferase inhibitors, primary screen, biochemical, fluorescence polarization; AID 652257, 2013; recombinant PRMT1, activity-based probe fluorescence polarization; Protein arginine N-methyltransferase 1 (Homo sapiens), Q99873; 370,000 compounds, 1.3% hits; inhibition, % at 2.79 µM;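 active means inhibition above about 21% made by adding two undisclosed values, limit read from the data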
Target sequence (Q99873 whole entry, looked up): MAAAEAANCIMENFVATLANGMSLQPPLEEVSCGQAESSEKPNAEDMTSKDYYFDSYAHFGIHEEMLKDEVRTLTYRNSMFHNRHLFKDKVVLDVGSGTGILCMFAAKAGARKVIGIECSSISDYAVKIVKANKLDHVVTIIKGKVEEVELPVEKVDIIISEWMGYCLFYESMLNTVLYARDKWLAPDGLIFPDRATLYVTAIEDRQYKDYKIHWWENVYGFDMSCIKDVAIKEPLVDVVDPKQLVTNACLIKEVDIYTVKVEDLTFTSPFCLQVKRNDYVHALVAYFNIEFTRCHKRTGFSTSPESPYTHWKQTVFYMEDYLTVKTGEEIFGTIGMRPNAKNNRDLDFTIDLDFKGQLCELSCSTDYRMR
rCAG bind conf: small molecules binding CAG repeat RNA – biochemical, fluorescence, confirmation; shares compounds with rCAG binder; r(CAG) RNA repeat, TO-PRO-1 dye displacement fluorescence; inhibition, % at 3 µM; 4,300 compounds, 70% hits; AID 652065, 2013;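 active means inhibition above a per-plate cutoff, the mean inhibition of sample wells plus 3 SD, cut at about 35% in these data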;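 further: loss of TO-PRO-1 fluorescence as compound displaces dye from 1x1 AA loop RNA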
DNA CAG counter: displacement of TO-PRO-1 from CAG DNA duplex, counter-screen for rCAG RNA repeat binder project, biochemical, fluorescence, TO-PRO-1 dye, d(CAG) DNA oligo | inhibition, % at 3 µM | d(CAG) DNA oligo TO-PRO-1 dye displacement | shares compounds with rCAG binder | 4,300 compounds, 94% hits;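 active means inhibition above its plate's cutoff, the mean test-well inhibition plus 3 SD, cut at about 4.8% in these data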;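 further: hits displace the dye from DNA and so lower well fluorescence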
DNA CAG DR: inhibitors of DNA CAG/GTC TO-PRO-1 complex, dose response, counter-screen for rCAG RNA repeat binder project, biochemical, fluorescence, TO-PRO-1 dye; shares compounds with rCAG binder; DNA CAG/GTC duplex TO-PRO-1 dye displacement fluorescence; IC50, µM; 250 compounds, 20% hits; in the data active means IC50 below about 10 µM
A number is an active result; – = inactive; · = no result given. Hits are enriched below; roughly 3.5% of the tested compounds scored in any of these assays.

SMILES	TCR CD3 inh	mABHD4 FP	rCAG binder	SIAE inh	HTRA1 inh	PRMT1 inh	rCAG bind conf	DNA CAG counter	others
CCc1ccc(-n2c(=S)sc3c(=O)n(-c4ccccc4C)c(SCC(=O)O)nc32)cc1	–	–	41	–	–	–	44	13
COC(=O)c1c(NC(=O)/C=C/C(=O)O)sc(C)c1-c1ccc(C)cc1	–	–	–	–	–	–	·	·
CCOc1ccc(-n2c(SCC(=O)Nc3cccc4ccccc34)nnc2-c2ccncc2)cc1	·	–	–	–	·	–	·	·
COCCn1nnnc1CN(Cc1ccco1)Cc1cc2cc3c(cc2[nH]c1=O)OCO3	–	–	–	–	–	–	·	·
CCn1nc(NS(=O)(=O)c2ccccc2[N+](=O)[O-])c2cc3cccc(C)c3nc21	–	–	74	–	–	–	54	21
COc1ccc(Cn2c(NC(=O)c3ccccc3)nc(Cc3ccccc3)c2-c2ccccc2)cc1	·	–	–	–	·	–	·	·
O=C(COC(=O)c1ccc(NS(=O)(=O)c2cccs2)cc1O)NCc1ccccc1	–	–	38	–	–	–	–	6.4
CCOc1ccc(C(=O)CCC(=O)Nc2ncccc2O)cc1	–	–	–	–	–	–	·	·
CC(C)CN1CN2CCc3ccccc3C2CS1(=O)=O (stereo unspecified)	·	–	–	–	·	–	·	·
COc1ccccc1-n1c(SCC(=O)O)nc2c(sc(=S)n2-c2ccc(C)c(C)c2)c1=O	–	–	48	–	–	–	72	33	DNA CAG DR=–
CCC[C@H]1[C@@H](OC(=O)NCc2ccc(C)cc2)CC[C@@]23CCCN2C(=O)CCC[C@@H]13	·	–	·	–	·	–	·	·
O=C(Nc1cccc(C(=O)O)c1)/C(=C/c1cccc([N+](=O)[O-])c1)NC(=O)c1cccc(Br)c1	–	–	47	–	–	–	–	4.8
O=C(OCC#CCSc1nnc(-c2cccc3ccccc23)o1)c1ccc(F)nc1	·	–	·	–	·	–	·	·
Cc1cc(O)c2c(c1)C(=O)c1cccc(O)c1C2=O	–	–	–	–	·	–	·	·
Cc1nn(-c2ccccc2)c(Cl)c1/C=N/NC(=O)c1cccnc1	–	–	–	–	–	–	·	·
O=C(N/N=C/c1sc(=O)[nH]c1-[n+]1ccccc1)c1ccccc1[O-]	–	–	–	–	–	–	·	·
Cc1ccc(S(=O)(=O)N2[C@@H](c3ccc(C(C)(C)C)cc3)C(C(=O)O)=CC[C@H]2c2ccc(C(C)C)cc2)cc1	–	–	90	–	–	–	74	44
C[C@@H]1[C@H](O)[C@@H](C)/C=C/C=C/C=C/C=C/C=C/C=C/C=C/[C@H](OC2O[C@H](C)[C@@H](O)[C@H](N)[C@@H]2O)C[C@@H]2O[C@](O)(C[C@@H](O)C[C@@H](O)[C@H](O)CC[C@@H](O)C[C@@H](O)CC(=O)O[C@H]1C)C[C@H](O)[C@H]2C(=O)O (stereo partly specified)	·	–	41	–	·	–	44	14	DNA CAG DR=–
COc1cc(NC(=O)C2CCN(S(=O)(=O)c3ccc4[nH]c(=O)oc4c3)CC2)cc(OC)c1	–	–	36	–	–	–	–	9.2
Oc1ccccc1C=Nn1c(-c2ccccc2F)n[nH]c1=S	·	–	–	–	·	–	·	·
C=CCN1C(=O)/C(=C\C(C)=C\c2ccccc2)SC1=S	–	–	–	–	–	–	·	·
Cc1ccc(S(=O)(=O)Oc2ccccc2/C=N/Nc2ccc(C(=O)O)cc2)cc1	–	–	50	–	–	–	–	6.1
O=C(Nc1cccc(C(=O)O)c1)/C(=C/c1ccc2c(c1)OCO2)NC(=O)c1cccc(Br)c1	–	–	42	–	–	–	–	6.1
O=C(C1CCN(c2ncnc3c2sc2cccc(F)c23)CC1)N1CCN(C(=O)C2CCCO2)CC1 (stereo unspecified)	·	–	–	–	·	–	·	·
O=C(O)Cn1c2ccccc2c2ccccc21	–	–	–	–	–	–	·	·
SMILES	TCR CD3 inh	mABHD4 FP	rCAG binder	SIAE inh	HTRA1 inh	PRMT1 inh	rCAG bind conf	DNA CAG counter	others
Cc1cc(N2C(=O)C(O)=C(C(=O)c3cc4ccccc4o3)C2c2cccc(Cl)c2)no1 (stereo unspecified)	–	–	60	–	–	–	71	32	DNA CAG DR=5.7
Cc1ccc(NC(=O)c2cccc3c2-c2ccccc2C3=O)cc1C	–	–	–	–	–	–	·	·
O=C(O)c1[nH]c2ccccc2c1C(c1cc(Cl)cc([N+](=O)[O-])c1O)c1c(C(=O)O)[nH]c2ccccc12	–	68.0	91.6	–	–	–	73.4	37.3
COc1cc(/C=C2/SC(=S)NC2=O)ccc1OS(=O)(=O)c1ccc(C)cc1	·	·	·	·	–	·	·	·
CCCc1nc2ccccc2c(C(=O)OCC(=O)NCc2ccco2)c1CC	–	–	–	–	–	–	·	·
CCCCN1CCc2c(c3ccccc3n2Cc2ccccc2)C1	–	–	–	–	–	–	·	·
CCC1CCC(NC2CCCCNC2=O)CC1 (stereo unspecified)	–	–	–	–	–	–	·	·
Cc1cc(OCC(=O)NC(Cc2ccc(Cl)cc2)C(=O)O)c2c(C)c(C)c(=O)oc2c1 (stereo unspecified)	–	–	45	–	–	–	42	9.4
COc1cccc2sc(Nc3nnc(-c4ccc(F)cc4)o3)nc12	–	–	62	–	–	–	72	28	DNA CAG DR=–
CN(C)S(=O)(=O)c1cccc(-c2nn(-c3ccccc3)cc2/C=C2\SC(=S)NC2=O)c1	–	–	69.0	–	–	–	88.6	66.0
Cc1ccc(S(=O)(=O)NC(=O)c2ccc(-c3ccc(C)c4ccccc34)o2)cc1	–	–	77	–	–	–	73	28	DNA CAG DR=8.4
CS(=O)(=O)c1ccc2nc(NC(=O)c3cccc(NS(=O)(=O)c4ccc(F)c(F)c4)c3)sc2c1	–	–	59	–	–	–	60	25
CN(C(=O)C(C)(C)C)[C@H]1C[C@H]2c3[nH]c4ccccc4c3CCN2C(=O)[C@H]1CO	–	–	–	–	–	–	·	·
CCOC(=O)c1c(NC(=O)/C=C/C(=O)O)sc(C)c1-c1ccc(C)c(C)c1	–	–	52.8	–	–	–	52.6	16.7
Cc1noc(NS(=O)(=O)c2ccc(NC(=O)C(C)(C)C)cc2)c1C	–	–	–	–	–	–	·	·
CCCCOCCCNC(=O)C[C@H]1C(=O)N(CCCOC)C2=CCCCC[C@]21C(=O)OC	·	–	–	–	·	–	·	·

Screening data deposited in PubChem by The Scripps Research Institute Molecular Screening Center.
